Only some compounds are listed: those with a hit (about 2.3% of all), similar ones and a draw of the others.
TRPC6 inhibitor: blocks the mouse TRPC6 cation channel; B-score at 10 µM; Q61143; HEK293-TRPC6, membrane potential dye, ACh-evoked depolarization; hits give low values; hit rate 1.1% among 310,000;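 active = B-score under library mean minus 3 SD, initial fluorescence not abnormally high, positive integrated signal ratio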;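 also: B-score derived from integrated fluorescence ratio over the kinetic read; more negative B-score means stronger inhibition of depolarization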
TRPC6 act: activates the mouse TRPC6 cation channel; HEK293-TRPC6 membrane potential dye fluorescence; hits give high values; B-score at 10 µM; hit rate 0.13% among 310,000;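 active = B-score of the integrated fluorescence ratio above library mean plus 3 SD, and starting fluorescence ratio within library mean plus 5 SD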;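 also: higher score means more depolarization so channel activation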
TRPC4 agonist: opens the mouse TRPC4 cation channel; HEK293 TRPC4beta/mu-opioid, Fluo4 calcium fluorescence; hits give high values; B-score at 10 µM; hit rate 0.49% among 310,000; AID 2237;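 active = B-score above 5 SD of library B-scores, and initial fluorescence ratio not above library mean plus 5 SD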;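 also: positive B-score marks a calcium rise read as TRPC4 activation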
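Assay system: HEK293 stable line with TRPC4beta plus mu-opioid receptor; schedule: 45 min room-temperature Fluo4 loading, 110 s read; technique: kinetic Fluo4 calcium fluorescence; evaluation: integrated baseline-normalised fluorescence ratio, converted to per-well B score; controls: buffer (low) and maximal DAMGO (high)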
TRPC4 PAM: allosteric potentiators of mouse TRPC4 channel; HEK293 TRPC4beta/mu-opioid, DAMGO EC20, Fluo-4 Ca2+ flux; hits give high values; B-score at 10 µM; hit rate 0.42% among 310,000; AID 2227;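 active = B-score of calcium response area above 5 SD of library B-scores, with initial fluorescence ratio within 5 SD of library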;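 also: B-score of integrated fluorescence ratio over time as area under calcium response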
TRPC4 inh: blocks the mouse TRPC4 cation channel; HEK293 TRPC4beta/mu-opioid, DAMGO-evoked Fluo4 calcium flux; hits give low values; B-score at 10 µM; hit rate 0.39% among 300,000; AID 2247;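 active = B-score over 3 SD under the library average, no early fluorescence shift, positive overall ratio signal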
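test system = HEK293 cells with stable TRPC4beta plus mu-opioid receptor expression | detection = Fluo4 Ca2+ flux fluorescence | read-out = integrated fluorescence ratio relative to baseline, converted to per-well B score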
An asterisk follows results filed as active.

How did COc1ccc(C(CNC(=O)c2oc3ccc(OC)cc3c2C)N2CCCC2)cc1 (stereo not given) do in these assays?
TRPC6 inhibitor: inactive; TRPC6 act: inactive; TRPC4 agonist: 72*; TRPC4 PAM: inactive; TRPC4 inh: inactive

How did CCOC(=O)[C@@H]1[C@H]2COc3ccccc3[C@@H]2N2C(=O)N(c3cccc(Cl)c3)C(=O)[C@@]12C do in these assays?
TRPC6 inhibitor: inactive; TRPC6 act: inactive; TRPC4 agonist: inactive; TRPC4 PAM: inactive; TRPC4 inh: inactive

What do the screens show for `CCOC(=O)CSc1nc(C(C)C)nc2sc(C)c(C)c12`?
TRPC6 inhibitor: inactive; TRPC6 act: inactive; TRPC4 agonist: inactive; TRPC4 PAM: inactive; TRPC4 inh: inactive

What do the screens show for `Cc1ccc2oc(=O)c3cnn(CC(=O)NC4CCN(Cc5ccccc5)CC4)c3c2c1`?
TRPC6 inhibitor: inactive; TRPC6 act: inactive; TRPC4 agonist: 107*; TRPC4 PAM: inactive; TRPC4 inh: inactive

Results for CSCCC(NS(=O)(=O)c1ccc2c(c1)c(=O)n(C)c(=O)n2C)C(=O)NC1CCN(Cc2ccccc2)CC1 (stereo not given) ?
TRPC6 inhibitor: inactive; TRPC6 act: inactive; TRPC4 agonist: 90*; TRPC4 PAM: inactive; TRPC4 inh: inactive

How did COC(=O)C1=NN(C(=O)c2ccccc2)C(O)(c2ccc([N+](=O)[O-])cc2)C1 (stereo not given) do in these assays?
TRPC6 inhibitor: inactive; TRPC6 act: inactive; TRPC4 agonist: inactive; TRPC4 PAM: inactive; TRPC4 inh: inactive

Results for CC(=O)c1ccc2c(c1)N(C)c1ccccc1S2 ?
TRPC6 inhibitor: inactive; TRPC6 act: inactive; TRPC4 agonist: inactive; TRPC4 PAM: inactive; TRPC4 inh: -6*

What do the screens show for `CCOc1ccc(CCNC(=O)Nc2cccc(OC)c2)cc1OCC`?
TRPC6 inhibitor: inactive; TRPC6 act: inactive; TRPC4 agonist: inactive; TRPC4 PAM: inactive; TRPC4 inh: inactive

Results for CCOC(=O)c1c(CSc2ccccc2)n(C)c2cc(Br)c(OC)c(O)c12 ?
TRPC6 inhibitor: inactive; TRPC6 act: inactive; TRPC4 agonist: inactive; TRPC4 PAM: inactive; TRPC4 inh: inactive

How did S=c1[nH]nc(-c2cc3c(s2)-c2ccccc2CC3)o1 do in these assays?
TRPC6 inhibitor: inactive; TRPC6 act: inactive; TRPC4 agonist: inactive; TRPC4 PAM: inactive; TRPC4 inh: -6*

Results for C=CCNC(=O)N1CCC(c2nc3ccccc3s2)CC1 ?
TRPC6 inhibitor: inactive; TRPC6 act: inactive; TRPC4 agonist: inactive; TRPC4 PAM: inactive; TRPC4 inh: inactive

What do the screens show for `Cc1ccccc1C(=O)NNC(=S)NC(=O)c1cccs1`?
TRPC6 inhibitor: inactive; TRPC6 act: inactive; TRPC4 agonist: 159*; TRPC4 PAM: inactive; TRPC4 inh: inactive

What do the screens show for `O=[N+]([O-])c1ccccc1CNC1CCCc2ccccc21` (stereo not given)?
TRPC6 inhibitor: inactive; TRPC6 act: inactive; TRPC4 agonist: inactive; TRPC4 PAM: inactive; TRPC4 inh: -6*

What do the screens show for `CCOC(=O)C1=C(C)N=c2s/c(=C/c3cccc([N+](=O)[O-])c3O)c(=O)n2C1c1ccc(OC)cc1OC` (stereo not given)?
TRPC6 inhibitor: -5.2*; TRPC6 act: inactive; TRPC4 agonist: inactive; TRPC4 PAM: inactive; TRPC4 inh: inactive

Results for O=C(CC1C(=O)NCCN1Cc1c(F)cccc1Cl)NCCc1ccccn1 (stereo not given) ?
TRPC6 inhibitor: inactive; TRPC6 act: inactive; TRPC4 agonist: inactive; TRPC4 PAM: inactive; TRPC4 inh: inactive

How did Cc1sc(NC(=O)C2CCCCC2C(=O)O)c(C(N)=O)c1-c1ccc(C(C)(C)C)cc1 (stereo not given) do in these assays?
TRPC6 inhibitor: inactive; TRPC6 act: inactive; TRPC4 agonist: inactive; TRPC4 PAM: inactive; TRPC4 inh: -5*

What do the screens show for `CCOC(=O)c1nnn2c1nc(N1CCCCC1)c1ccccc12`?
TRPC6 inhibitor: inactive; TRPC6 act: inactive; TRPC4 agonist: inactive; TRPC4 PAM: inactive; TRPC4 inh: inactive

Results for O=C(Nc1ccccc1-c1ccccc1)c1cnccn1 ?
TRPC6 inhibitor: inactive; TRPC6 act: inactive; TRPC4 agonist: inactive; TRPC4 PAM: 13*; TRPC4 inh: inactive

How did O=C(O)C(F)=C(c1ccccc1)c1ccccc1 do in these assays?
TRPC6 inhibitor: inactive; TRPC6 act: inactive; TRPC4 agonist: inactive; TRPC4 PAM: inactive; TRPC4 inh: inactive

What do the screens show for `CCOc1cc(CNCCCN2CCOCC2)cc(Cl)c1OCC(=O)NC(C)(C)C`?
TRPC6 inhibitor: inactive; TRPC6 act: inactive; TRPC4 agonist: inactive; TRPC4 PAM: inactive; TRPC4 inh: inactive

How did Cc1ccc(C2(CCN)CCOC(C(C)C)C2)cc1 (stereo not given) do in these assays?
TRPC6 inhibitor: inactive; TRPC6 act: inactive; TRPC4 agonist: inactive; TRPC4 PAM: inactive; TRPC4 inh: inactive

Results for Cc1ccc(NC2CCCN(C(=O)c3cccc(-c4ncc[nH]4)c3)C2)cc1C (stereo not given) ?
TRPC6 inhibitor: inactive; TRPC6 act: inactive; TRPC4 agonist: inactive; TRPC4 PAM: inactive; TRPC4 inh: inactive

What do the screens show for `COc1ccc(C(=O)CCC(=O)Nc2cccc(Cl)c2)cc1`?
TRPC6 inhibitor: inactive; TRPC6 act: inactive; TRPC4 agonist: inactive; TRPC4 PAM: 18*; TRPC4 inh: inactive

How did Cc1ccccc1NC(=O)Cc1nc(COC(=O)CCNS(=O)(=O)c2ccccc2)cs1 do in these assays?
TRPC6 inhibitor: inactive; TRPC6 act: inactive; TRPC4 agonist: inactive; TRPC4 PAM: inactive; TRPC4 inh: inactive

Results for COc1cccc(NC(=S)N2CCCN(Cc3ccc(F)cc3)C2)c1 ?
TRPC6 inhibitor: inactive; TRPC6 act: inactive; TRPC4 agonist: 45*; TRPC4 PAM: inactive; TRPC4 inh: inactive

How did O=C1c2cccc(Cl)c2C(=O)N1c1ccccn1 do in these assays?
TRPC6 inhibitor: inactive; TRPC6 act: inactive; TRPC4 agonist: inactive; TRPC4 PAM: inactive; TRPC4 inh: inactive

Results for CNS(=O)(=O)c1ccc(NC(=O)Nc2cccc(F)c2)cc1 ?
TRPC6 inhibitor: inactive; TRPC6 act: inactive; TRPC4 agonist: 44*; TRPC4 PAM: inactive; TRPC4 inh: inactive

What do the screens show for `CN(C)CCN(C(=O)c1ccccc1Cl)c1nc2c(Cl)cccc2s1`?
TRPC6 inhibitor: inactive; TRPC6 act: inactive; TRPC4 agonist: inactive; TRPC4 PAM: inactive; TRPC4 inh: inactive

How did CC(C)(C)OC(=O)N1CCC(CC2CC(c3cccc(Br)c3)=NO2)(C(=O)O)CC1 (stereo not given) do in these assays?
TRPC6 inhibitor: inactive; TRPC6 act: inactive; TRPC4 agonist: inactive; TRPC4 PAM: inactive; TRPC4 inh: inactive

What do the screens show for `COc1ccccc1N(CC1CO1)S(=O)(=O)c1ccc(C)cc1` (stereo not given)?
TRPC6 inhibitor: inactive; TRPC6 act: inactive; TRPC4 agonist: inactive; TRPC4 PAM: inactive; TRPC4 inh: inactive

Results for CC(C)Cc1ccc(CN2CCCC(NC(=O)CCn3cnnn3)C2)cc1 (stereo not given) ?
TRPC6 inhibitor: inactive; TRPC6 act: inactive; TRPC4 agonist: 104*; TRPC4 PAM: inactive; TRPC4 inh: inactive

Results for COC(=O)C1CCN(Cc2cn(-c3ccccc3)nc2-c2ccc3c(c2)OCO3)CC1 ?
TRPC6 inhibitor: inactive; TRPC6 act: inactive; TRPC4 agonist: 83*; TRPC4 PAM: inactive; TRPC4 inh: inactive
